Source: PubChem BioAssay (Broad Institute)
Shown are actives, neighbours in structure and some others; about 0.86% of the full set was active somewhere.
MLL AF4-AF9 inh: MLL-AF4/AF9 protein interaction inhibition. AID 651704. P42568. AlphaScreen, biotin-AF4 peptide binding to FLAG-AF9. 350,000 tested, 0.47% active. inhibition, % at 10 µM;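 active = every replicate reaching a set inhibition limit, whatever the replicate mean, cut at about 25% in these data; inconclusive = mean inhibition reaches that limit but some replicates miss it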;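 note: 0% = plate neutral control median and 100% = total signal loss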
S100A4 inh HTS: blocks human S100A4 binding to myosin IIA peptide. 360,000 tested, 0.14% active. inhibition, % at 10.7 µM. P26447. AID 652163. S100A4/TAMRA-MyoIIA peptide fluorescence polarization;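 active = mean inhibition of at least 70% across replicates, with every replicate also reaching that level; inconclusive = mean inhibition reaches 70% but some replicates fall short; inactive = mean inhibition below 70%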
Target sequence (P26447 whole entry, looked up): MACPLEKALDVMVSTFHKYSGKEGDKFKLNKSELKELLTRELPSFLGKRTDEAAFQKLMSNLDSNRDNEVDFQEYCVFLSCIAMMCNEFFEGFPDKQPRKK
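Test system: S100A4 monomer protein. Medium: HEPES buffer with Ca2+, pH 7.2. Reagent: fluorescent myosin IIA peptide, 5 nM. Compound dosing: single-point compound testing. Timing: 5 min between mix addition and reading. Benchmarks: DMSO neutral and TFP positive wells.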
Rtt109 HAT inh: C. albicans Rtt109 histone acetyltransferase inhibition. Q5AAJ8. purified Rtt109/Vps75, ThioGlo CoA-SH fluorescence, 4 h. inhibition, % at 34.9 µM. 330,000 tested, 0.16% active. AID 540336;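 active = inhibition of at least 50% in every replicate; inconclusive = best replicate reaches 50% inhibition but some replicates fall short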
Target sequence (Q5AAJ8 whole entry, looked up): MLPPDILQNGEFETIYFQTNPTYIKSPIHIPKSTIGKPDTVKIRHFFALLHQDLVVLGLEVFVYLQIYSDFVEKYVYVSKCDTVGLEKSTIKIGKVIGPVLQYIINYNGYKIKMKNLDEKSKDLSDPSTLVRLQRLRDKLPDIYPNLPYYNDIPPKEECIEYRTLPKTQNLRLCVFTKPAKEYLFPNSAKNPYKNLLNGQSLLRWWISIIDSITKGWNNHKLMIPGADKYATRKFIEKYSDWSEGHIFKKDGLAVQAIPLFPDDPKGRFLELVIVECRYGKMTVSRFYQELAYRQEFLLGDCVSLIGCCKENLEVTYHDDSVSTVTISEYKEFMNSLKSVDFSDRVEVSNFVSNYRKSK
ERAP1 HTS inh: inhibitors of human ERAP1 aminopeptidase | recombinant ERAP1, Leu-AMC fluorescence, 60 min | 340,000 tested, 0.15% active | inhibition, % at 10.7 µM;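 active = mean replicate inhibition of at least 30%, or all replicates individually reaching that 30% level; inactive = mean below 30% and not every replicate reaching it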;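 note: 0% = neutral control wells and 100% = L-leucinethiol positive control wells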
miR-122 sensor: inhibitors of miR-122 in Huh7 cells; Huh7 miR-122 Renilla luciferase sensor, 48 h; neutral wells = 0, positive control = 100; activation (reporter increase), % at 12.5 µM; 340,000 tested, 0.3% active;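 active = mean replicate activation score at least 90 and every replicate individually at or above 90; inconclusive = only one of the two criteria met; inactive = neither criterion met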;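 note: higher luciferase means less miR-122 activity so hits act as miR-122 inhibitors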
* marks the source's active call; other numbers are inactive results; i = inactive; u = inconclusive; x = no result given; [ ] = remark or other dose.

SMILES	MLL AF4-AF9 inh	S100A4 inh HTS	Rtt109 HAT inh	ERAP1 HTS inh	miR-122 sensor
COc1ccc(C)cc1S(=O)(=O)N1CCC(C(=O)NCCC2=CCCCC2)CC1	x	x	4.3	x	8.5
Cc1ccc(S(=O)(=O)N(C)C[C@@H]2OCCCC[C@@H](C)Oc3ccc(NS(C)(=O)=O)cc3C(=O)N([C@H](C)CO)C[C@H]2C)cc1	-2.0	-3.9	x	1.6	-5.3[16.7 µM]
CC(C(=O)OCC(=O)c1ccc([N+](=O)[O-])cc1)N1C(=O)C2C3CCC(C3)C2C1=O (stereo unspecified)	-12.7	5.3	107.5*	-2.9	x
CC(C)(C)OC(=O)C[C@@H]1C/C=C\C[C@H](CC(=O)N[C@H](CO)Cc2ccccc2)C(=O)N[C@H](Cc2ccccc2)COC1=O	2.7	-1.0	6.3	-2.5	x
COc1cccc(NS(=O)(=O)c2ccc(Br)s2)c1	x	x	1.7	x	218.3*
C[C@@H]1CN([C@H](C)CO)C(=O)Cc2cc(NS(=O)(=O)c3ccc(Cl)cc3)ccc2O[C@@H]1CN(C)C(=O)Nc1ccc(C(F)(F)F)cc1	-4.2	2.8	x	0.9	103.3*[16.7 µM]
N#C[C@@H]1[C@@H](c2ccccc2C2=CCCC2)[C@@H](CO)N1C(=O)NC1CCCCC1	0.2	69.9	x	0.7	x
Cc1cc(=O)oc2c(CN3CCCCC3)c(O)c(Cl)cc12	x	x	i	x	3.1
COc1ccc(CNC(=O)C2CCCN(S(=O)(=O)c3c(C)n[nH]c3C)C2)cc1 (stereo unspecified)	x	x	66.5*	x	3.8
O=C(CCN1CCCCC1)N[C@H]1CC[C@@H](CC(=O)N2CCC(Cc3ccccc3)CC2)O[C@H]1CO	3.0	2.3	x	0.1	-3.2[16.7 µM]
O=C(c1ccc(NC2=NC3CS(=O)(=O)CC3S2)cc1)N1CCN(c2ccccc2F)CC1 (stereo unspecified)	48.3*	-1.3	7.4	3.7	x
CC(=O)CN1C(=O)NC(c2ccccc2)(c2ccccc2)C1=O	-0.6	-4.2	3.4	5.1	-1.9
COc1ccc(Cl)cc1-c1nc(SCC(=O)NC2CCCC2)n[nH]1	0.7	-28.0	2.3	-1.5	x
CCOc1cc(N2CCOCC2)c(OCC)cc1NC(=O)CN1CCC(Cc2ccccc2)CC1	28.9*	5.5	27.5	1.4	x
Cc1cccc(/C=C/C(=O)c2ccc(NC3=NCCCS3)cc2)c1	12.8	-3.3	7.8	34.7*	x
CCOC(=O)[C@@H]1[C@@H]2C=C[C@]3(O2)[C@H](C(=O)NCc2ccccc2)N(CCCCCCO)C(=O)[C@@H]13	-2.3	1.2	x	3.5	x
O=S(=O)(NC1CC2CCC1C2)c1ccc2c(c1)OCCO2 (stereo unspecified)	x	x	4.4	x	126.1*
C/C(=N\NC(=O)c1cc(-c2ccc(Cl)s2)[nH]n1)c1ccncc1	43.3*	0.9	5.9	-2.2	-0.4
Cc1ccccc1N/N=C/c1c(C)nc2ccccn12	25.6*	-0.6	-10.6	-1.7	x
CCCCCCNS(=O)(=O)c1ccc(OC)c(OC)c1	x	x	-4.1	x	203.2*
C[C@@H]1CN([C@H](C)CO)C(=O)Cc2cc(NS(=O)(=O)c3ccc(F)cc3)ccc2O[C@@H]1CN(C)Cc1ccc(C(=O)O)cc1	-3.6	1.4	x	2.8	6.6[16.7 µM]
Cc1ccc(S(=O)(=O)N2CCOCC2)cc1-c1n[nH]c(=S)n1-c1ccccc1	-4.7	-4.3	1.0	46.0*	x
CCN(CC)Cc1ccccc1CNC(=O)c1cccc(S(=O)(=O)Nc2ccc3c(c2)OCO3)c1	8.5	-10.6	6.0	-21.9	x
CCN1C(=O)C(=O)c2cc(C)ccc21	x	37.1	3.5	-0.2	-5.0
CCN(CC)c1ccc(NC(=O)Nc2ccccc2)cc1	25.4*	-15.1	7.1	-3.0	6.5
SMILES	MLL AF4-AF9 inh	S100A4 inh HTS	Rtt109 HAT inh	ERAP1 HTS inh	miR-122 sensor
C[C@@H]1CN([C@H](C)CO)S(=O)(=O)c2ccc(C#CC3CC3)cc2O[C@@H]1CN(C)Cc1cccnc1	11.8	10.5	x	-1.5	-21.4[16.7 µM]
COc1cccc(/C=C/C(=O)c2ccc(NC3=NCCCS3)cc2)c1	8.5	12.8	-5.0	11.8	x
C[C@@H]1CN([C@H](C)CO)C(=O)c2cc(/C=C/c3ccccc3)cnc2O[C@@H]1CN(C)C(=O)Nc1ccc(C(F)(F)F)cc1	4.1	34.4	x	-1.4	x
COc1ccc(NC(=O)Nc2ccc3c(c2)CC(=O)N([C@@H](C)CO)C[C@@H](C)[C@@H](CN(C)C(=O)NC(C)C)O3)cc1	-2.0	3.5	x	0.6	100.8*[16.7 µM]
Cc1cc(C)nc(Sc2nc(Cl)nc(N(c3ccccc3)c3ccccc3)n2)n1	x	x	78.7*	x	-2.1
CCCNC(=O)[C@@H]1[C@@H](CO)[C@@H]2Cn3c(ccc(-c4ccccc4OC)c3=O)[C@@H]2N1C(=O)CC	-2.7	-11.9	x	-0.4	3.0[16.7 µM]
O=C(NC1CCCCC1)Oc1cc2oc(=O)sc2cc1Br	-4.2	-0.1	59.4*	25.7	x
C[C@@H]1CCCCO[C@@H](CN(C)CC2CCCCC2)[C@H](C)CN([C@H](C)CO)C(=O)c2cc(NC(=O)c3ccccc3)ccc2O1	27.0*	5.6	x	1.4	-14.9[16.7 µM]
CC1CC(C)CN(C(=O)c2ccc(NC(=O)c3ccc(=O)[nH]c3)cc2)C1 (stereo unspecified)	2.2	-2.0	-5.6	1.3	1.4
C[n+]1ccccc1C1CCCC/C1=N\NC(N)=S (stereo unspecified)	-1.1	-2.6	39.0	43.5*	-7.4
CC(C)n1c(/C=C/c2ccccc2)nc2ccccc21	x	x	7.3	x	192.0*
C[C@H]1CCCCO[C@H](CN(C)Cc2ccc(C(F)(F)F)cc2)[C@@H](C)CN([C@@H](C)CO)C(=O)c2cc(NC(=O)Nc3ccc4c(c3)OCO4)ccc2O1	2.4	153.3*	x	-2.1	-0.8[16.7 µM]
COc1cc(C(=O)NCC(=O)N/N=C/c2cccnc2)cc(OC)c1OC	45.1*	-6.1	-5.2	-0.1	1.9
C[C@@H]1CN([C@@H](C)CO)C(=O)c2cc(NS(=O)(=O)c3cn(C)cn3)ccc2O[C@@H](C)CCCCO[C@@H]1CN(C)CC1CCCCC1	-4.7	-24.3	x	-3.0	-3.4[16.7 µM]
COCc1cc(C)c(C#N)c(=S)[nH]1	x	x	79.6*	x	-3.2
